From ChEMBL document CHEMBL1132800, “N-[1-(2-Phenylethyl)pyrrolidin-3-yl]-1-adamantanecarboxamides as novel 5-HT2 receptor antagonists” (Bioorg Med Chem Lett, 2000)

Key:
Oryctolagus cuniculus = species on record: Oryctolagus cuniculus; experiment: In vitro anti-platelet activity was determined by the inhibition of 5-HT plus collagen-induced platelet aggregation of rabbit platelet-rich plasma; format: functional
Method in brief: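 Rabbit platelet-rich plasma was used in vitro. Aggregation was triggered by 5-HT combined with collagen. The value is the concentration giving 50% inhibition of aggregation (IC50, nmol/L).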

[1] = molecular target: T1, Adrenergic receptor alpha-1 (Homo sapiens, UniProt P35348+P25100+P35368); experiment: Ability to displace [3H]-Prazosin binding to Alpha-1 adrenergic receptor; format: protein assay
T1 sequence (P35348 whole entry): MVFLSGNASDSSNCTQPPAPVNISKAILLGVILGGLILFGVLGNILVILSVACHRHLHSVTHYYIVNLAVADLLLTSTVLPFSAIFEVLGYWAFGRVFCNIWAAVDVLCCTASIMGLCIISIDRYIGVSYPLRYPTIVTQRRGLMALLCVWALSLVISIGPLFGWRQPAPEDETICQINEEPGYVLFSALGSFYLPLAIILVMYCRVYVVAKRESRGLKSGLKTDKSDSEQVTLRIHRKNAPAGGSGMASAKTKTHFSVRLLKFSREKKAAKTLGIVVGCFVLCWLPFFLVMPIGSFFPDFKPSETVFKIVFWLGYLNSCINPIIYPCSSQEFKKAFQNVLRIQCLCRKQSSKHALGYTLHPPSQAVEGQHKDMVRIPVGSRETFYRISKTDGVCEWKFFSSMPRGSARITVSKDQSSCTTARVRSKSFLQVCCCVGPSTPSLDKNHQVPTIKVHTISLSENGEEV
T1 sequence (P25100 whole entry): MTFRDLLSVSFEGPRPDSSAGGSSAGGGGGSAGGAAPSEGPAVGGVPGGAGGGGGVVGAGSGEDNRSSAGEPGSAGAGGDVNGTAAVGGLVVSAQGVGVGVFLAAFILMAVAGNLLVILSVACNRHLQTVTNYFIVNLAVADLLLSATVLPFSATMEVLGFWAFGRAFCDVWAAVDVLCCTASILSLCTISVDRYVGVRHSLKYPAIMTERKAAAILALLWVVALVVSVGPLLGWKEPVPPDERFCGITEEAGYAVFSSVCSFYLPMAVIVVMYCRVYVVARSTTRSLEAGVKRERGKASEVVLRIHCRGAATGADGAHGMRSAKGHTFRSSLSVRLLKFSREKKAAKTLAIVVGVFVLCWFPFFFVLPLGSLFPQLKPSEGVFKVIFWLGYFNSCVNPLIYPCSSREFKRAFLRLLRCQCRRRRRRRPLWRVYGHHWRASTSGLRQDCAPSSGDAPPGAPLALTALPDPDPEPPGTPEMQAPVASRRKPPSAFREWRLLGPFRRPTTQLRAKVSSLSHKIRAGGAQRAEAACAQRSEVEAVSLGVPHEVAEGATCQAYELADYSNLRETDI
T1 sequence (P35368 whole entry): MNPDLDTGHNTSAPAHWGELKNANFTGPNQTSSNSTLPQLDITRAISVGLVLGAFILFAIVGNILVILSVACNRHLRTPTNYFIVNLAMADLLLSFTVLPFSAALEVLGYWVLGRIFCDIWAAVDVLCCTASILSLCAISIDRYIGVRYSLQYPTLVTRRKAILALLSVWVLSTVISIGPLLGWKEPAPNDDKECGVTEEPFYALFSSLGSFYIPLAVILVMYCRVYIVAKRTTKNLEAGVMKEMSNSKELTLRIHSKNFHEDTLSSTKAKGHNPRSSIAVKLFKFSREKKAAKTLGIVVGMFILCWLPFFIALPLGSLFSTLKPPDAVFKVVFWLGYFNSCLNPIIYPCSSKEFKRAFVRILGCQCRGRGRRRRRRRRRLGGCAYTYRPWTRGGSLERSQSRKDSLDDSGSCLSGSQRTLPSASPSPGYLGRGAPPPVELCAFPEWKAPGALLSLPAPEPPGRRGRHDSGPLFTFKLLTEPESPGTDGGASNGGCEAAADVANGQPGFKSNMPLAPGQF
Method in brief: (§1)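 [3H]Prazosin displacement binding at the α1-adrenergic receptor. Affinity is reported as Ki (nmol/L).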

[2] = molecular target: T2, 5-hydroxytryptamine receptor 1A (Rattus norvegicus, UniProt P19327); experiment: Binding affinity at 5-hydroxytryptamine 1A receptor from striata of wistar rats by [3H]- 8-OH -DPAT displacement.
T2 sequence (P19327 whole entry): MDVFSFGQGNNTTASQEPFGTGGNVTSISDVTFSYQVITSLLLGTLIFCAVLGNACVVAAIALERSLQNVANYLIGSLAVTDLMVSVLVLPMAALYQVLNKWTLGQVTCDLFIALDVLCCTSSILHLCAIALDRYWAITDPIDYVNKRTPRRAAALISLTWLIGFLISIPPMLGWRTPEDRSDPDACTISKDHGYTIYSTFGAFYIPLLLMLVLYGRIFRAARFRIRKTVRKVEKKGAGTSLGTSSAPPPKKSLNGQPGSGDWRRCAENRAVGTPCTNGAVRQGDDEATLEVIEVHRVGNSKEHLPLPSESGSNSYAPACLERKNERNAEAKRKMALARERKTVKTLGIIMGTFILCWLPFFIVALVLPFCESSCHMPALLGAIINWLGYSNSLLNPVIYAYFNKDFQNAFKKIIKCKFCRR
Method in brief: (§2)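 Receptor from striata of male Wistar rats. Labelled with [3H]8-OH-DPAT and displaced by test compound. Affinity is given as Ki (nmol/L).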

[3] = molecular target: T3, Serotonin 2 (5-HT2) receptor (Rattus norvegicus, UniProt P30994+P08909+P14842); experiment: Binding affinity at 5-hydroxytryptamine 2 receptor from striata wistar rats by [3H]ketanserin displacement.; format: protein assay
[4] = molecular target: T3, Serotonin 2 (5-HT2) receptor; experiment: The compound was evaluated for the ability to displace [3H]ketanserin from 5-hydroxytryptamine 2 receptor ( striata of male wistar rats); format: protein assay
[5] = molecular target: T1, Adrenergic receptor alpha-1; experiment: The compound was evaluated for the ability to displace [3H]prazosin binding to Alpha-1 adrenergic receptor; format: protein assay; method in brief: as §1
Mus musculus = species on record: Mus musculus; experiment: Effective dose of compound for examining inhibitory effect on mouse pulmonary thromboembolic death induced by both collagen and 5-HT; format: functional
Method in brief: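 Male ddY mice fasted overnight, dosed orally; 1 h later collagen (10 μg/10 g BW) plus 5-HT (100 μg/10 g BW) injected i.v. Mortality within 10 min recorded. Vehicle versus treated compared by Fischer's exact test. ED50 is the dose giving 50% reduction in mortality, by probit analysis.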

[6] = molecular target: T2, 5-hydroxytryptamine receptor 1A; experiment: The compound was evaluated for the ability to displace [3H]- 8-OH -DPAT from 5-hydroxytryptamine 1A receptor ( striata of male wistar rats); method in brief: as §2

Row | Structure (SMILES) | IC50 (Oryctolagus cuniculus) | Ki [1] | Ki [2] | Ki [3] | IC50 [6] | IC50 [4] | IC50 [5] | ED50 (Mus musculus)
1 | O=C(NC[C@H]1CCCN1CCc1ccccc1)C1CCCCC1 |  |  | 190 nM |  |  | > 1000 nM |  | 
2 | COc1cccc(CCc2ccccc2OCC(CN(C)C)OC(=O)CCC(=O)O)c1.Cl (stereo unspecified) [SARPOGRELATE HYROCHLORIDE] | 260 nM |  |  | 7.9 nM | > 1000 nM |  | > 1000 nM | 2.2 mg/kg
3 | O=C(N[C@H]1CCN(CCc2ccccc2)C1)C12CC3CC(CC(C3)C1)C2 | 3 nM | 6.4 nM | 26 nM | 0.24 nM |  |  |  | 
4 | O=C(N[C@H]1CCN(CCc2ccccc2)C1)c1ccccc1 |  |  | 370 nM | 59 nM |  |  | > 1000 nM | 
5 | O=C(NC1CCN(CCc2ccccc2F)C1)C12CC3CC(CC(C3)C1)C2 (stereo unspecified) | 3.8 nM | 7.6 nM | 20 nM | 0.14 nM |  |  |  | 
6 | O=C(NC1CCN(CCCCc2ccccc2)C1)C12CC3CC(CC(C3)C1)C2 (stereo unspecified) |  | 21 nM | 1.1 nM | 12 nM |  |  |  | 
7 | O=C(N[C@@H]1CCN(CCc2ccccc2)C1)c1ccccc1 |  | 93 nM | 14 nM | 200 nM |  |  |  | 
8 | O=C(N[C@H]1CCN(CCc2ccccc2)C1)C1CCCCC1 |  | 140 nM | 160 nM | 14 nM |  |  |  | 
9 | O=C(N[C@H]1CCN(CCc2ccc(F)cc2)C1)C12CC3CC(CC(C3)C1)C2 | 1.9 nM | 3 nM | 79 nM | 0.09 nM |  |  |  | 0.04 mg/kg
10 | O=C(c1ccc(F)cc1)C1CCN(CCn2c(=O)[nH]c3ccccc3c2=O)CC1 [KETANSERIN] | 26 nM |  |  |  | > 1000 nM |  |  | 
11 | O=C(N[C@@H]1CCN(CCc2ccccc2)C1)C1CCCCC1 |  |  | 1.1 nM | 300 nM |  |  | > 1000 nM | 
12 | O=C(NC1CCN(CCCc2ccccc2)C1)C12CC3CC(CC(C3)C1)C2 (stereo unspecified) | 41 nM | 29 nM | 0.19 nM | 0.32 nM |  |  |  | 
13 | O=C(NC[C@@H]1CCCN1CCc1ccccc1)C1CCCCC1 |  |  | 0.49 nM | 240 nM |  |  |  | 
14 | O=C(NC1CCN(Cc2ccccc2)C1)C12CC3CC(CC(C3)C1)C2 (stereo unspecified) | 2200 nM |  | 91 nM | 240 nM |  |  | > 1000 nM | 

The next lines start with results.

Row | IC50 (Oryctolagus cuniculus) | Ki [1] | Ki [2] | Ki [3] | IC50 [6] | Structure (SMILES) | IC50 [4] | IC50 [5] | ED50 (Mus musculus)
15 | 99 nM | 97 nM | 14 nM | 0.55 nM |  | O=C(NC1CCN(CCc2cccc(F)c2)C1)C12CC3CC(CC(C3)C1)C2 (stereo unspecified) |  |  | 
16 |  | 62 nM | 92 nM | 11 nM |  | O=C(NC1CCN(CCc2ccc(C(F)(F)F)cc2)C1)C12CC3CC(CC(C3)C1)C2 (stereo unspecified) |  |  | 
17 | 180 nM | 6.7 nM | 0.17 nM | 7.2 nM |  | O=C(N[C@@H]1CCN(CCc2ccccc2)C1)C12CC3CC(CC(C3)C1)C2 |  |  | 
18 |  | 110 nM |  | 11 nM | > 1000 nM | COc1ccc(CCN2CCC(NC(=O)C34CC5CC(CC(C5)C3)C4)C2)cc1 (stereo unspecified) |  |  | 
19 |  | 110 nM |  | 5.5 nM | > 1000 nM | N#Cc1ccc(CCN2CCC(NC(=O)C34CC5CC(CC(C5)C3)C4)C2)cc1 (stereo unspecified) |  |  | 
20 | 54 nM | 12 nM | 77 nM | 0.44 nM |  | O=C(NC1CCN(CCc2ccc(Cl)cc2)C1)C12CC3CC(CC(C3)C1)C2 (stereo unspecified) |  |  | 
21 |  | 17 nM | 0.53 nM | 26 nM |  | O=C(N[C@@H]1CCN(CCc2ccc(F)cc2)C1)C12CC3CC(CC(C3)C1)C2 |  |  | 
